Calls of active or inactive are those of the source. Unless noted, the calls are words filed in the database; no cut-off is given here.

Assay [1] deals with T1, Lipoprotein lipase (Bos taurus) (UniProt P11151).
T1 sequence (whole entry): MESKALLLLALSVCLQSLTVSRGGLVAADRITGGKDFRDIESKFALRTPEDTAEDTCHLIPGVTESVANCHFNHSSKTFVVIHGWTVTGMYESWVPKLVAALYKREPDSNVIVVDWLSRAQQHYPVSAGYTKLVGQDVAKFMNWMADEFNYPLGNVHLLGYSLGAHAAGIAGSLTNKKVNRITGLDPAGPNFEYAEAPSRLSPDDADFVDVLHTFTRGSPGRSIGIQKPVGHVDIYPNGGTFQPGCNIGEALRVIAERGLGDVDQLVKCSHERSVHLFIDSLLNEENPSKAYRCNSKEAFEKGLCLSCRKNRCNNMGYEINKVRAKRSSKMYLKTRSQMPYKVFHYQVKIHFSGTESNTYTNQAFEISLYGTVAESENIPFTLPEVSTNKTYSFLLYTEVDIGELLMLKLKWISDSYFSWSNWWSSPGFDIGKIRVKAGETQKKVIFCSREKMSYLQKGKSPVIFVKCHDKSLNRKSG
The assay can be described thus: Induction of bovine LPL stabilization using intralipid as substrate at 3.12 uM preincubated for 10 mins with human recombinant ANGPTL4 followed by substrate addition measured after 45 mins relative to control. The gist of the method: (§1)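 Compound in DMSO in buffer (50 mM potassium phosphate pH 7.4, 0.15 M NaCl, 0.01% Triton X-100), with human ANGPTL4 N-terminal fragment (aa 26-184, 75 nM final) and bovine LPL (15 nM final). Preincubated 10 min at 25 °C with shaking. Stopped after 45 min with 2.5% Triton X-100, and NEFA measured enzymatically. Activity normalised between DMSO+LPL+ANGPTL4 (0%) and DMSO+LPL (100%).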

For assay [2], the target named is T1, Lipoprotein lipase (Bos taurus). The assay can be described thus: Induction of bovine LPL stabilization using intralipid as substrate at 6.25 uM preincubated for 10 mins with human recombinant ANGPTL4 followed by substrate addition measured after 45 mins relative to control. The method, boiled down: as §1
For assay [3] the target is unchanged. In words: Induction of bovine LPL stabilization using intralipid as substrate at 12.5 uM preincubated for 10 mins with human recombinant ANGPTL4 followed by substrate addition measured after 45 mins relative to control. The method, boiled down: as §1
The target is the same in assay [4]. In words: Induction of bovine LPL stabilization using intralipid as substrate at 25 uM preincubated for 10 mins with human recombinant ANGPTL4 followed by substrate addition measured after 45 mins relative to control. The method, boiled down:
as §1

With `Cc1ccc(NC(=O)c2cc(N3C(=O)c4ccc(C(=O)O)cc4C3=O)ccc2N2CCOCC2)cc1`, the result in assay [1], in assay [2], in assay [3] and in assay [4] was inactive.
For `Cc1ccc(NC(=O)c2ccc(N3CCCCC3)c(N3C(=O)c4ccc(C(=O)O)cc4C3=O)c2)cc1`, the outcome in assay [1] and in assay [2] was inactive. Also, the Activity in assay [3] worked out at 81.3%; in assay [4], 79%.
For the compound `Cc1ccc(NC(=O)c2cc(Cl)cc(N3C(=O)c4ccc(C(=O)O)cc4C3=O)c2)cc1`, the outcome in assay [1], in assay [2], in assay [3] and in assay [4] was inactive.
Turning to `Cc1ccc(NC(=O)c2cc(N3C(=O)c4ccc(C(=O)O)cc4C3=O)ccc2N2CCN(C)CC2)cc1`, the result in assay [1], in assay [2], in assay [3] and in assay [4] was inactive.
Turning to `Cc1ccc(NC(=O)c2cc(N3C(=O)c4ccc(C(=O)O)cc4C3=O)ccc2N2CCCCC2)cc1C(F)(F)F`, in assay [1], the result was inactive. The Activity was 19.4% in assay [2], 42.2% in assay [3] and 65.8% in assay [4].
Taken in the same sequence, the figures for `Cc1ccc(NC(=O)c2ccc(N3C(=O)c4ccc(C(=O)O)cc4C3=O)cc2N2CCCCC2)cc1` were “inactive”, “inactive”, “inactive” and 14.1%.
Taken in the same sequence, the figures for `O=C(O)c1ccc2c(c1)C(=O)N(c1ccc(N3CCCCC3)c(C(=O)NCc3cccnc3)c1)C2=O` were “inactive”, “inactive”, “inactive” and “inactive”.
Taken in the same sequence, the figures for `Cc1ccc(NC(=O)c2cc(N3C(=O)c4ccc(C#N)cc4C3=O)ccc2N2CCCCC2)cc1` were “inactive”, “inactive”, “inactive” and “inactive”.
`COCCOCCOc1ccc(N2C(=O)c3ccc(C(=O)O)cc3C2=O)cc1C(=O)Nc1ccc(C)cc1`: the result in assay [1], in assay [2], in assay [3] and in assay [4] was inactive.
In the case of `CCCCCCNc1ccc(N2C(=O)c3ccc(C(=O)O)cc3C2=O)cc1C(=O)Nc1ccc(C)cc1`, in assay [1], the result was inactive. The results for the Activity in assay [2], in assay [3] and in assay [4] were 60.6%, 47.1% and 67.2%, respectively.
Consider `CCc1cccc(NC(=O)c2cc(N3C(=O)c4ccc(C(=O)O)cc4C3=O)ccc2N2CCCCC2)c1`, for which the outcome in assay [1] was inactive. The Activity in assay [2] turned out to be 9.2%; in assay [3] it was 63.4%; in assay [4], 71%.
Taken in the same sequence, the figures for `CCc1ccc(NC(=O)c2cc(N3C(=O)c4ccc(C(=O)O)cc4C3=O)ccc2N2CCCCC2)cc1` were “inactive”, 32.4%, 36.5% and 47%.
Taken in the same sequence, the figures for `Cc1ccc(NC(=O)c2cccc(N3C(=O)c4ccc(C(=O)O)cc4C3=O)c2N2CCCCC2)cc1` were “inactive”, “inactive”, “inactive” and 13.5%.
The matching figures for `Cc1ccc(NC(=O)c2cc(N3CCCCC3)ccc2N2C(=O)c3ccc(C(=O)O)cc3C2=O)cc1`: “inactive”, “inactive”, 55.1% and 36.3%.
`CCc1cccc(NC(=O)c2cc(N3C(=O)c4ccc(C(=O)O)cc4C3=O)ccc2Nc2ccccc2)c1`: in assay [1], the result was inactive. For the same compound, the Activity in assay [2] turned out to be 44.3%; in assay [3], 63.9%; in assay [4] it was 52.2%.
Taken in the same sequence, the figures for `O=C(O)c1ccc2c(c1)C(=O)N(c1ccccc1)C2=O` were “inactive”, “inactive”, “inactive” and “inactive”.
The matching figures for `Cc1ccc(NC(=O)c2cccc(N3CCCCC3)c2N2C(=O)c3ccc(C(=O)O)cc3C2=O)cc1`: “inactive”, “inactive”, “inactive” and 7.3%.
The matching figures for `CCCNc1ccc(N2C(=O)c3ccc(C(=O)O)cc3C2=O)cc1C(=O)Nc1ccc(C)cc1`: “inactive”, “inactive”, 6.2% and 39.7%.
`Cc1ccc(NC(=O)c2cc(N3C(=O)c4ccccc4C3=O)ccc2N2CCCCC2)cc1`: the outcome in assay [1], in assay [2], in assay [3] and in assay [4] was inactive.
Take `O=C1c2ccccc2C(=O)N1c1ccccc1`: the outcome in assay [1], in assay [2], in assay [3] and in assay [4] was inactive.
As for `COc1ccc(NC(=O)c2cc(N3C(=O)c4ccc(C(=O)O)cc4C3=O)ccc2N2CCCCC2)cc1`, the outcome in assay [1], in assay [2] and in assay [3] was inactive. Further, in assay [4], the Activity came out at 43.8%.
Turning to `Cc1ccc(NC(=O)c2cc(-n3cc4ccccc4n3)ccc2N2CCCCC2)cc1`, the result in assay [1], in assay [2], in assay [3] and in assay [4] was inactive.
Regarding `CCN(CC)c1ccc(N2C(=O)c3ccc(C(=O)O)cc3C2=O)cc1C(=O)Nc1ccc(C)cc1`, the result in assay [1], in assay [2] and in assay [3] was inactive. Moreover, the Activity in assay [4] was determined as 49.5%.
On to `Cc1cccc(NC(=O)c2cc(N3C(=O)c4ccc(C(=O)O)cc4C3=O)ccc2N2CCCCC2)c1`, for which the outcome in assay [1] and in assay [2] was inactive. In addition, the Activity is 38.6% in assay [3] and 56.6% in assay [4].
`O=C(O)c1ccc2c(c1)C(=O)N(c1ccc(N3CCCCC3)c(C(=O)NCc3ccccc3)c1)C2=O`: the outcome in assay [1], in assay [2], in assay [3] and in assay [4] was inactive.
As for `Cc1ccc(NC(=O)c2cc(N3C(=O)c4ccc(N)cc4C3=O)ccc2N2CCCCC2)cc1`, the result in assay [1], in assay [2] and in assay [3] was inactive. The Activity in assay [4] was 11.4%.
Take `O=C(O)c1ccc2c(c1)C(=O)N(c1ccc(N3CCCCC3)c(C(=O)Nc3ccccc3)c1)C2=O`: the outcome in assay [1], in assay [2] and in assay [3] was inactive. The Activity in assay [4] is 57%.
As to `Cc1ccc(NC(=O)c2cc(N3C(=O)c4ccc(C(=O)O)cc4C3=O)ccc2Nc2ccccc2)cc1`, the outcome in assay [1] was inactive. The Activity in assay [2] was 57.2%; in assay [3] it was 80.1%; in assay [4] it was 94.4%.
With `Cc1ccc(NC(=O)c2cc(N3C(=O)c4cccc(C(=O)O)c4C3=O)ccc2N2CCCCC2)cc1`, the outcome in assay [1], in assay [2], in assay [3] and in assay [4] was inactive.
As for `O=C(O)c1ccc2c(c1)C(=O)N(c1ccc(Cl)c(C(=O)NCc3cccnc3)c1)C2=O`, the outcome in assay [1], in assay [2], in assay [3] and in assay [4] was inactive.
Consider `Cc1ccc(NC(=O)c2cc(Nc3ccc(C)cc3)cc(N3C(=O)c4ccc(C(=O)O)cc4C3=O)c2)cc1`, for which, in assay [1], the outcome was inactive. The Activity in assay [2] was 5%; in assay [3] it was 7%; in assay [4] it was 24.6%.
The matching figures for `O=C(O)c1ccc2c(c1)C(=O)N(c1ccc(N3CCCCC3)c(C(=O)Nc3ccc(C(F)(F)F)cc3)c1)C2=O`: “inactive”, “inactive”, 54.6% and 81.6%.
The matching figures for `CC(C)c1ccc(NC(=O)c2cc(N3C(=O)c4ccc(C(=O)O)cc4C3=O)ccc2Nc2ccccc2)cc1`: “inactive”, 44.1%, 59.1% and 52.5%.

(Values after ChEMBL document CHEMBL3745639, “Structure-activity relationships for lipoprotein lipase agonists that lower plasma triglycerides in vivo” (Eur J Med Chem, 2015).)
